Screens as filed in PubChem BioAssay.
UCH37 inh: blocks the human deubiquitinase UCH37 | Q9Y5K5 | actives 0.33% (n = 330,000) | purified proteasome/UCH37, Ub-AMC cleavage fluorescence | inhibition, % (concentration not given with the values);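 active = mean inhibition over replicate wells above about 20%, limit read from the data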
Target sequence (Q9Y5K5 whole entry, looked up): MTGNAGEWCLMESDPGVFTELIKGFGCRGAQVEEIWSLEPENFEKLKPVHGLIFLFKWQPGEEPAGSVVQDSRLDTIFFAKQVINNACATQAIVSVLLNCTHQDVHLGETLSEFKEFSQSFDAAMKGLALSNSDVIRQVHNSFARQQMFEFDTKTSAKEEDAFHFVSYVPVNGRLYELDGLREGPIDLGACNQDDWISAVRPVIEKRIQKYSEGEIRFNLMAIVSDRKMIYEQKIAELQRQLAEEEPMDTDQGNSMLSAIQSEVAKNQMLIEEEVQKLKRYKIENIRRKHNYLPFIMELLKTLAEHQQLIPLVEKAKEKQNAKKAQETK
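Reagent: Ub-AMC substrate; assay system: Proteasome-associated human UCH37 deubiquitinase; controls: no-proteasome and no-compound wells; read-out: % inhibition of Ub-AMC cleavage fluorescence; timing: 30 min preincubation with enzyme, 25 min cleavage at room temperature; signal: AMC fluorescence from Ub-AMC cleavage, excitation 355 nm, emission 460 nm; buffer or medium: Tris-HCl pH 7.4 plus ovalbumin, ATP-MgCl2, DTT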
PAFAH1B2 FP inh: inhibitors of human PAFAH1B2; actives 1.2% (n = 340,000); AID 492953; recombinant PAFAH1B2, FP-rhodamine activity probe, fluorescence polarization; P68402; inhibition, % at 3.39 µM;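 active = inhibition above the mean of all tested compounds plus 3 SD, cut at about 24% in these data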
Target sequence (P68402 whole entry, looked up): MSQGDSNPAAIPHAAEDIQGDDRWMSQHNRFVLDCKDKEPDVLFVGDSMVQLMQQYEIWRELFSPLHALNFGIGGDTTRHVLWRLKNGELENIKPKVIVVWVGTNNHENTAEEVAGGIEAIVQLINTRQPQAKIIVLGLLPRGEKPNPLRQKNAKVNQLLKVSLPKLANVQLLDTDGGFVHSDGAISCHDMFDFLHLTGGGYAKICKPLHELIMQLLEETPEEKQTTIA
pPAFAH FP inh: inhibitors of human plasma PAF acetylhydrolase (pPAFAH) | Q13093 | recombinant pPAFAH, FP-rhodamine probe fluorescence polarization | inhibition, % at 3.39 µM | actives 1.5% (n = 330,000) | AID 463082;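 active = inhibition above the mean inhibition across the screen plus 3 SD, cut at about 25% in these data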;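 also: inhibitors block binding of the rhodamine activity-based probe so polarization drops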
PAFAH1B3 FP inh: blocks human PAF acetylhydrolase 1B catalytic subunit 3 | inhibition, % at 3.39 µM | AID 492972 | actives 0.28% (n = 340,000) | recombinant PAFAH1B3, FP-rhodamine probe, fluorescence polarization;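 active = inhibition above the screen-wide average of all tested compounds plus 3 SD, cut at about 25% in these data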
GRIN3A LBD mod: modulates the human NR3A ligand-binding domain; AID 1259313; actives 2.5% (n = 340,000); NR3A LBD differential scanning fluorimetry, Tm shift; 0% = protein alone, 100% = glycine-bound protein; Tm shift relative to glycine control, % at 25 µM;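 active = melting temperature shift of at least 10% of the positive control shift, at one fixed dose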
PAFAH2 FP inh: PAFAH2 (human) inhibition. recombinant PAFAH2, FP-rhodamine activity probe, fluorescence polarization. inhibition, % at 3.39 µM. actives 0.99% (n = 340,000);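 active = inhibition above the mean over all tested compounds plus 3 SD, cut at about 30% in these data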;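 also: inhibitors block probe labeling of enzyme so polarization drops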
Hits are given with their value; n = inactive; x = not tested or not shown. Sampled rows, rich in hits. Any-hit rate of the full collection: about 4.8%.

SMILES	UCH37 inh	PAFAH1B2 FP inh	pPAFAH FP inh	PAFAH1B3 FP inh	GRIN3A LBD mod	PAFAH2 FP inh
O=C(NC(=S)Nc1nc(-c2cccc([N+](=O)[O-])c2)cs1)c1cc(Cl)ccc1Cl	n	n	n	n	11.4	n
Cc1cc(C(=O)NN=Cc2ccc(-c3ccc(F)cc3)o2)c(C)o1	n	n	n	n	16	n
Cc1ccccc1-c1cc(=O)c2ccccc2o1	n	n	n	n	n	n
C[C@H](NC(=O)OCc1ccccc1)c1nnc([C@H](Cc2ccccc2)NC(=O)OC(C)(C)C)o1	n	n	26	n	n	n
COc1ccc2nc(NC(=O)c3ccc(NC(=O)C4CCCO4)cc3)sc2c1 (stereo not given)	n	n	n	n	20.1	n
S=C(Nc1ccc(Cl)c(Cl)c1)N1CCCC1	n	n	n	n	n	n
COc1cc(C=C2C(=O)c3ccccc3C2=O)cc(OC)c1	x	n	n	n	n	n
O=C(CNC(=O)c1ccc2c(c1)OCCO2)NN=Cc1ccco1	n	x	x	x	x	x
COc1cc(C=NNC(=O)[C@H](Cc2c[nH]c3ccccc23)NC(=O)OCC(C)C)cc([N+](=O)[O-])c1O	n	x	x	x	x	x
Cc1nc2oc3c(NCC4CCCO4)ncnc3c2c2c1COC(C)(C)C2 (stereo not given)	n	n	n	n	n	n
Cc1ccc(C(=O)NN=Cc2ccc(-c3ccc(Cl)cc3)o2)cn1	n	x	x	x	x	x
CCC1COC(c2cccn2Cc2ccc(Cl)cc2)=N1 (stereo not given)	n	n	28	n	n	n
COc1cccc(OCc2nc(-c3cccc([N+](=O)[O-])c3)no2)c1	n	x	n	x	n	x
COC(=O)c1ccc(C(=O)Nc2ccc3nc(-c4ccncc4)[nH]c3c2)cc1	n	n	n	n	15.4	n
Clc1ccccc1N=Nc1ccccn1	x	n	x	n	12.6	n
CC(CC(=O)Nc1ccc2c(c1)OCCO2)=NNC(=O)c1cccc(O)c1	n	x	x	x	x	x
O=C(COC(=O)Cc1ccsc1)Nc1cccc(F)c1	n	n	29	n	n	n
CC1=CC(=NNc2ccccc2[N+](=O)[O-])CC(C)(C)C1	n	x	x	x	x	x
O=[N+]([O-])c1cc(C2Nc3cccc4cccc(c34)N2)ccc1Cl	n	37.1	n	n	n	n
COc1ccccc1C(=O)NN=C(C)c1ccc(NC(=O)C2CC2)cc1	n	x	x	x	x	x
COc1ccc(NS(=O)(=O)c2cccc(C(=O)NNC(=O)c3ccc(NC(C)=O)cc3)c2)cc1	x	n	25.8	n	n	n
CC(NC(=O)c1ccccc1F)C12CC3CC(CC(C3)C1)C2 (stereo not given)	n	26.7	n	n	n	n
CN(C)c1ccc(N=Cc2nc(-c3ccccc3)oc2OC(=O)c2ccccc2)cc1	n	n	n	n	n	n
Cc1cccc(/N=C/c2nc(-c3ccccc3Br)oc2O)n1	x	n	31.8	n	n	65.8
Cc1ccc(-c2csc(NC(=S)NC(=O)c3ccco3)n2)cc1	n	n	n	n	20.0	n
SMILES	UCH37 inh	PAFAH1B2 FP inh	pPAFAH FP inh	PAFAH1B3 FP inh	GRIN3A LBD mod	PAFAH2 FP inh
CCn1cc([N+](=O)[O-])c(C(=O)Nc2ccn(C34CC5CC(CC(C5)C3)C4)n2)n1	n	29.0	n	n	n	n
CC(=O)Nc1ccc(OS(=O)(=O)c2ccc(C)cc2C)cc1	n	n	n	n	16	n
O=C(CSc1nc2ccccc2s1)Nc1cc(S(=O)(=O)N2CCOCC2)ccc1O	n	86.7	n	n	n	84.5
Cc1cc(NCc2ccccc2)nc(-c2ccccc2O)n1	n	n	n	n	n	n
O=C(O)c1cccc(S(=O)(=O)Nc2cc(Cl)ccc2Cl)c1	n	24.2	n	n	n	n
COc1cc(/C=C2\S/C(=N/S(=O)(=O)c3ccccc3)NC2=O)c([N+](=O)[O-])cc1OC	23	n	n	n	n	n
Cc1ccc(/C(O)=C2\C(=O)C(=O)N(C)C2c2ccc([N+](=O)[O-])cc2)cc1 (stereo not given)	n	n	n	n	n	n
CC(Nc1ccc(Cl)cc1)c1cc(Cl)ccc1O (stereo not given)	n	43	n	n	n	n
O=C(CN1CCCCCCC1)NN=Cc1ccc(F)cc1F	n	x	x	x	x	x
CCCCCCCN(c1ccccc1)[C@@H]1C[C@H]2CCCC(=O)N3CC[C@@H](C1)[C@@H]23	x	n	x	n	18.8	n
COc1ccc([C@@H]2CC=C(C(=O)O)[C@H](c3ccc(C(C)(C)C)cc3)N2S(=O)(=O)c2ccc(C)cc2)cc1OC	n	n	n	n	n	n
Cc1ccc(C)n1NC(=O)c1ccccc1[N+](=O)[O-]	n	n	n	n	n	n
CC1(OC(=O)c2cnc3ccccc3n2)C(=O)C=C2C=C(c3ccc(C#N)cc3)OC=C2C1=O (stereo not given)	x	x	n	x	x	x
CN(C)c1ccc(C=NNC(=O)c2ccc(Cn3cc(Cl)cn3)cc2)cc1	n	x	x	x	x	x
COc1cccc(C(=O)/C=C/Nc2cccc(O)c2)c1	n	n	n	n	13	n
COc1cc(C(=O)NCC(=O)NN=Cc2ccc(-c3ccc([N+](=O)[O-])cc3)o2)cc(OC)c1OC	n	x	x	x	x	x
CC(=NN=C(N)N)c1cccc(Cl)c1	n	x	x	x	x	x
O=C(CN1c2ccccc2Sc2ccccc21)NNC(=O)Nc1ccc(Cl)cc1	n	n	n	n	39	n
COc1ccc(C(=O)OCC(=O)NCC2CCCO2)cc1 (stereo not given)	n	n	n	n	n	n
CCCC(=NNC(=O)C1CC1)c1ccc(Br)cc1	n	x	x	x	x	x
O=C(CCCOC(=O)c1cccnc1Cl)c1ccc(Br)cc1	x	n	n	n	n	n
COC(=O)Cc1ccc(NC(=S)NCc2ccccc2Cl)cc1	n	n	28	n	n	n
Cc1ccc(C(=O)CCC(=O)NCc2ccccc2)cc1	n	n	n	n	51	n
CCOc1ccc(S(=O)(=O)N2CCCCC2)cc1NC(=O)CN1C(=O)NC(C)(c2ccc(C)cc2)C1=O (stereo not given)	n	n	27.2	n	n	n
Cc1ccccc1OCC(=O)NN=Cc1ccc2c(c1)OCCO2	n	x	x	x	x	x
SMILES	UCH37 inh	PAFAH1B2 FP inh	pPAFAH FP inh	PAFAH1B3 FP inh	GRIN3A LBD mod	PAFAH2 FP inh
O=[N+]([O-])c1ccccc1-c1cc(-c2cc(Cl)ccc2O)n[nH]1	n	n	n	n	18	n
O=C(N/N=C/c1cccc(NC(=O)c2ccc(Cl)cc2)c1)c1ccc(O)cc1	x	n	n	n	29	n
O=C1C2CCCCN2C(=O)N1CCCCN1CCN(c2cccc(Br)c2)CC1 (stereo not given)	n	n	28	n	n	n
Cc1cccnc1NS(=O)(=O)c1cccc([N+](=O)[O-])c1	n	n	n	n	n	n
O=C(NCCNc1ccc([N+](=O)[O-])cc1)c1ccc(Cl)cc1	n	n	n	n	13	n
CC(=O)Nc1sc(NN=Cc2ccc(O)cc2)nc1-c1ccc(C)cc1	n	x	x	x	x	x
O=C(Nc1nc(-c2ccc(F)cc2)cs1)c1ccc(N2C(=O)CCC2=O)cc1	n	n	n	n	24.9	n
O=C(O)c1cc([N+](=O)[O-])ccc1NCCCc1ccccc1	n	50	27	n	n	n
